Laboratory results taken from ChEMBL document CHEMBL4622869, “Discovery and structure-activity relationships study of positive allosteric modulators of the M3 muscarinic acetylcholine receptor” (Bioorg Med Chem, 2020).

How the values were obtained:
[1] = biological target: Muscarinic acetylcholine receptor M3 (Homo sapiens) (UniProt P20309); test: Positive allosteric modulation of recombinant human muscarinic acetylcholine receptor M3 expressed in CHOK1 cells assessed as increase in carbachol-induced intracellular calcium flux at 10 uM preincubated for 5 mins followed by carbachol addition by Fluo4-AM dye based FLIPR assay relative to carbachol; format: functional, cell-based; settings: CHO-K1
Sequence of Muscarinic acetylcholine receptor M3 (Homo sapiens) (P20309 whole entry, looked up): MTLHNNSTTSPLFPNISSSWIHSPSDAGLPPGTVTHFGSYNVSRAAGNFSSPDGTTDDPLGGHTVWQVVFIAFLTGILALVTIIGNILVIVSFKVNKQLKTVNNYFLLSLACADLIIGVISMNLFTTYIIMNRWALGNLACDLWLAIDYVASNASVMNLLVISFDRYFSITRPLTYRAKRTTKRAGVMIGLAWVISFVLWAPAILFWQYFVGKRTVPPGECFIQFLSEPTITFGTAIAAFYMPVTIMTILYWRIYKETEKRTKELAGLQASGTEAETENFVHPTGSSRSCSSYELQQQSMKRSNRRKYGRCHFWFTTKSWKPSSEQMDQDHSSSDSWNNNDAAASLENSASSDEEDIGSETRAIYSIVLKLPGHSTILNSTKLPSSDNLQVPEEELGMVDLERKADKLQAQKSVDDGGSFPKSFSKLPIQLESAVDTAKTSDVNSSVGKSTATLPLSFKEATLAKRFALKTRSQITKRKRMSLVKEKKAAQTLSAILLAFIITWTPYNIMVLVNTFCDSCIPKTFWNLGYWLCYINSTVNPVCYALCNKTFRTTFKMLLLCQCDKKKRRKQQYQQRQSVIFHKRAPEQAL
Outline: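 CHO-K1 cells stably expressing human or rat M1–M5; M2 and M4 lines also co-express human Gα16. Cells loaded with 3.1 μM Fluo-4 AM in HBSS/20 mM HEPES pH 7.5/BSA/2.5 mM probenecid for ~2 h at room temperature. Test substance at 10 μM final, then carbachol (0.0024 nM–100 μM) ~5 min later; Ca2+ read by FLIPR Tetra. Fold shift = carbachol EC50 without / with test substance, from logistic fits.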

Thrombopoietin receptor = biological target: T1, Thrombopoietin receptor (Homo sapiens, UniProt P40238); test: Agonist activity at recombinant human c-Mpl receptor transfected in BA/F3 cells assessed as increase in cell proliferation by cell counting analysis; format: cell-based; settings: baf3
T1 sequence (P40238 whole entry): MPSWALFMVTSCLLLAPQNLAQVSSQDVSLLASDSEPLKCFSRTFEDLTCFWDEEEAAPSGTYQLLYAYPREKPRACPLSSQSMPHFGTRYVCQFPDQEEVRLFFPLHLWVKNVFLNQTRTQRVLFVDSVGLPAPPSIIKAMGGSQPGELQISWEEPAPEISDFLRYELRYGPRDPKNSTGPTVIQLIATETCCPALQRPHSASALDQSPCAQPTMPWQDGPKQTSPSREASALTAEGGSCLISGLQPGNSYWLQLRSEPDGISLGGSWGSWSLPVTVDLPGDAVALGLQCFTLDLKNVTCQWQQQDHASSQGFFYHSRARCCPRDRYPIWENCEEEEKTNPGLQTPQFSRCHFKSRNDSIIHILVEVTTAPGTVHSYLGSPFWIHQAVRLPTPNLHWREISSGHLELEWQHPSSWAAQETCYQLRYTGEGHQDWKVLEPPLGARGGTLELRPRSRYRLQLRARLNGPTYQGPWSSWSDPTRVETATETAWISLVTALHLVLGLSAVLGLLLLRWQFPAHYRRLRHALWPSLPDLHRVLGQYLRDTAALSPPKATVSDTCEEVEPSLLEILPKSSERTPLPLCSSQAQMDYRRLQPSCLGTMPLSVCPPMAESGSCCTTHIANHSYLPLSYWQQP
Outline: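 Ba/F3 cells stably transfected with human c-Mpl by electroporation with blasticidin selection. 1×10^4 cells/well in RPMI-1640 with 10% FBS, with test substance (100 nM to 10 μM final), overnight at 37°C in 5% CO2. Cell Counting Kit added for about 5 h, then A450 read. Scale: untreated wells 0%, reference c-Mpl agonist at 1 μM 100%. EC30 from logistic regression.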

| fold change (FC) [1] | Compound | EC30 (Thrombopoietin receptor) |
| --- | --- | --- |
| 238 | COc1ccc(-c2nc(NC(=O)c3cnc(N4CCC(C(=O)O)CC4)cn3)sc2CN2CCCC(C)(C)C2)cc1C(F)(F)F.Cl.Cl | > 10 µM |
| 118 | C[C@@H]1CCCN1Cc1sc(NC(=O)c2cnc(N3CCC(C(=O)O)CC3)cn2)nc1-c1ccc(Cl)c(C(F)(F)F)c1.Cl.Cl | 1.72 µM |
| 73 | COc1ccc(-c2nc(NC(=O)c3cnc(N4CCC(C(=O)O)CC4)cn3)sc2CN2CCC[C@H]2C)cc1C(F)(F)F.Cl.Cl | > 10 µM |
| 128 | CCC[C@@H]1CCCN1Cc1sc(NC(=O)c2cnc(N3CCC(C(=O)O)CC3)cn2)nc1-c1ccc(OC)c(C(F)(F)F)c1.Cl.Cl | > 10 µM |
| 94 | COc1ccc(-c2nc(NC(=O)c3cnc(N4CCC(C(=O)O)CC4)cn3)sc2CN2CCCC[C@H]2C)cc1C(F)(F)F.Cl.Cl | > 10 µM |
| 8.9 | COc1ccc(-c2nc(NC(=O)c3ccc(O)cc3)sc2CN2CCCC(C)(C)C2)cc1C(F)(F)F |  |
| 84 | COCCN(Cc1sc(NC(=O)c2cnc(N3CCC(C(=O)O)CC3)cn2)nc1-c1ccc(OC)c(C(F)(F)F)c1)CC(C)C.Cl.Cl | > 10 µM |
| 25 | COc1ccc(-c2nc(NC(=O)c3cnc(N4CCC(C(=O)O)CC4)cn3)sc2CN2CCC[C@@H]2C)cc1C(F)(F)F.Cl.Cl | > 10 µM |
| 162 | COc1ccc(-c2nc(NC(=O)c3cnc(NCC(=O)O)cn3)sc2CN2CCCC(C)(C)C2)cc1C(F)(F)F |  |
| 132 | C[C@@H]1CCCN1Cc1sc(NC(=O)c2cnc(N3CCC(C(=O)O)CC3)c(F)c2)nc1-c1cc(Cl)cs1.Cl.Cl | 0.0032 µM |
| 186 | C[C@@H]1CCCN1Cc1sc(NC(=O)c2cnc(N3CCC(C(=O)O)CC3)cn2)nc1-c1cc(Cl)cs1.Cl.Cl | 0.35 µM |
| 175 | COc1ccc(-c2nc(NC(=O)c3cnc(OCC(=O)O)cn3)sc2CN2CCCC(C)(C)C2)cc1C(F)(F)F |  |
| 39 | COc1ccc(-c2nc(NC(=O)c3cnc(C(=O)O)cn3)sc2CN2CCCC(C)(C)C2)cc1C(F)(F)F |  |
| 72 | COC[C@@H]1CCCN1Cc1sc(NC(=O)c2cnc(N3CCC(C(=O)O)CC3)cn2)nc1-c1ccc(OC)c(C(F)(F)F)c1.Cl.Cl | > 10 µM |
| 137 | COc1ccc(-c2nc(NC(=O)c3cnc(N(C)CC(=O)O)cn3)sc2CN2CCCC(C)(C)C2)cc1C(F)(F)F |  |
| 204 | COc1ccc(-c2nc(NC(=O)c3ccc(OCC(=O)O)cc3)sc2CN2CCCC(C)(C)C2)cc1C(F)(F)F |  |
| 168 | C[C@@H]1CCCN1Cc1sc(NC(=O)c2cnc(N3CCC(C(=O)O)CC3)cn2)nc1-c1cc(Cl)cc(C(F)(F)F)c1.Cl.Cl | 0.15 µM |
| 2.8 | C[C@@H]1CCCN1Cc1sc(NC(=O)C2CCN(c3ccc(C(=O)O)cn3)CC2)nc1-c1cc(Cl)cs1 (racemic) |  |
| 65 | C[C@@H]1CCCN1Cc1sc(NC(=O)c2cnc(N3CCC(C(=O)O)CC3)nc2)nc1-c1cc(Cl)cs1 |  |
